Screening data (PubChem)
Casp6 inh: human caspase-6 inhibitors, primary screen, biochemical, VEID-R110 fluorescence, single point, set 2; P55212; purified caspase-6, Z-VEID-R110 cleavage fluorescence; inhibition, % at 12.5 µM; hit rate 0.53% among 350,000; AID 686996, 2013;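 active = mean inhibition across replicates at least about 35%, with every replicate also reaching that limit, limit read from the data; inconclusive = only one of the two criteria met; inactive = neither criterion met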
Target sequence (P55212 24-179 limits assumed): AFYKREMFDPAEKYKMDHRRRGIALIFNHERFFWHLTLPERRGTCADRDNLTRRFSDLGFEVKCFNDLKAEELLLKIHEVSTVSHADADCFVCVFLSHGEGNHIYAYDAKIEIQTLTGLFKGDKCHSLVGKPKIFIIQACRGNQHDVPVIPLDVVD
Target sequence (P55212 194-293 limits assumed): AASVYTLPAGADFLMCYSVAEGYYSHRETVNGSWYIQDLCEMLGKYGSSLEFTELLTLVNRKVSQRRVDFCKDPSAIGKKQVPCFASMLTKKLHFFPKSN
CaV13 ICDI inh: Primary screen for inhibitors of IQ motif and Ca2+-dependent inactivation inhibitor domain binding in CACNA1D, Förster resonance energy transfer in living cells, …; hit rate 0.098% among 340,000; HEK cells, CFP/YFP FRET ICDI-IQ, plate reader, 10 min; percent FRET-ratio fall versus neutral wells; AID 743397; inhibition, % at 12.3 µM;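 active = mean replicate inhibition of at least 30% and at least 1% of replicates passing that level; inconclusive = only one of the two criteria is met; inactive = neither criterion is met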
XiGFP reactiv: activators of inactive X chromosome reactivation, primary screen, imaging, XiGFP fibroblasts, GFP high-content imaging, set 2. XiGFP mouse fibroblasts, % GFP-positive cells imaging, 3 d; cells co-treated with 5-aza-dC sensitizer; scaled so ellipticine positive control = 100%. activation, % at 7.58 µM. hit rate 0.055% among 360,000. AID 743238, 2013;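 active = mean normalized replicate activation at least 10% and every replicate at or above 10%; inconclusive = only one of the two criteria met; inactive = mean below 10% and not all replicates reach 10%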
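assay system = SV40-immortalized XiGFP fibroblast cells, line 68-5-11 | buffer or medium = DMEM plus 5-aza-dC sensitizer | doses = single-point pinned compound dosing | times = 3-day compound exposure, then 15 min fixation at room temperature | benchmarks = positive control ellipticine, 6 µM final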
DENV2 CPE rescue: inhibitors of DENV2 cytopathic effect, primary screen, cell-based, plate reader, single concentration; DENV2-infected cells, cytopathic effect rescue; AID 651640, 2012; CPE inhibition, % at 9.99 µM; hit rate 1.7% among 350,000; in the data active = CPE inhibition above about 20%, passing the limit was not always enough; inconclusive = no clear call, values can overlap the other calls; tested in BHK-21 cells
FN deposit inh: inhibitors of fibronectin matrix deposition, primary screen, AH1F cells, Alexa488-fibronectin fluorescence, plate reader | AH1F fibroblasts, overnight | inhibition, % at 12.6 µM | hit rate 0.086% among 350,000 | AID 743247, 2014;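 active = mean inhibition across replicates of 30% or more, regardless of how many single replicates reach that level; inconclusive = mean under 30% yet at least half of replicates reach 30%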
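material = AH1F fibroblast monolayer depositing Alexa488-labelled fibronectin into matrix | amount = 10000 AH1F cells/well | buffer or medium = DMEM plus 2% serum, read in PBS | incubation = 1 h cell adhesion before compound, then overnight fibronectin incubation | detection = fluorescence at 485 nm excitation, 525 nm emission | evaluation = percent inhibition as loss of matrix-bound fibronectin fluorescence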
A number is an active result; i = inactive; ? = inconclusive; nt = no result shown; ! = not confirmed by another sample. An excerpt weighted towards active compounds, which were near 2% of everything screened.

SMILES | Casp6 inh | CaV13 ICDI inh | XiGFP reactiv | DENV2 CPE rescue | FN deposit inh
COCC(=O)Nc1ccc2c(c1)C(=O)N(C)C[C@H](OC)[C@H](C)CN(Cc1cccc(F)c1)[C@@H](C)CO2 | i | nt | i | i | i
O=C(N/N=C/c1coc2ccccc2c1=O)c1cc(Br)ccc1O | 43 | nt | i | i | nt
CCCN(C)C[C@@H]1Oc2ncc(C#CCOC)cc2C(=O)N([C@@H](C)CO)C[C@@H]1C | i | nt | i | i | i
O=C(c1cccc(F)c1)N1CCCCN2[C@H](CO)[C@@H](c3ccc(-c4ccccc4)cc3)[C@@H]2C1 | i | nt | i | i | nt
CSc1ccccc1NC(=O)c1cc2c(=O)n3ccccc3nc2s1 | i | i | i | 22 | i
O=C(NCc1ccccc1Cl)c1ccc2nc[nH]c2c1 | 39 | i | i | i | i
NS(=O)(=O)c1ccc(NC(=O)C2Cc3ccccc3CN2C(=O)c2ccco2)cc1 (stereo not drawn) | 45 | i | i | i | i
COc1ccc(NC(=O)Nc2ccc3c(c2)C(=O)N([C@@H](C)CO)C[C@@H](C)[C@@H](CN(C)S(=O)(=O)c2ccc(Cl)cc2)OCCCC[C@@H](C)O3)cc1 | i | nt | i | i | i
CC(C)NC(=O)Nc1ccc2c(c1)C(=O)N([C@H](C)CO)C[C@@H](C)[C@@H](CN(C)Cc1ccc(C(F)(F)F)cc1)OCCCC[C@@H](C)O2 | i | nt | i | 42 | i
COc1ccc2c3c(n(C)c2c1)[C@H](CO)N(C)CC31CCN(S(=O)(=O)c2cccs2)CC1 | nt | nt | i | ? | nt
COc1ccc(C#Cc2ccc([C@H]3[C@@H](CO)N4CCCCN(C(=O)Nc5ccc(F)cc5)C[C@@H]34)cc2)cc1 | i | nt | i | 30 | nt
COC(=O)CN(c1ccc(OC)cc1)S(=O)(=O)c1ccc(OC)c(OC)c1 | nt | i | nt | nt | nt
O=C(O)c1ccc(NC2=C/C(=N/S(=O)(=O)c3ccccc3)c3ccccc3C2=O)cc1 | 99 | i | i | i | nt
COc1ccccc1NC(=O)N[C@@H]1C=C[C@H](CC(=O)N[C@@H](C)c2ccccc2)O[C@H]1CO | i | nt | i | 66 | i
Oc1cccc(Nc2ccccc2)c1 | i | nt | nt | 28 | nt
C[C@@H]1CN([C@H](C)CO)C(=O)Cc2cc(NC(=O)NC3CCCCC3)ccc2O[C@@H]1CN(C)CC1CC1 | i | nt | i | i | nt
C[C@H](CO)N1C[C@H](C)[C@H](CN(C)C(=O)c2ccccc2F)Oc2cc(-c3ccccc3)ccc2S1(=O)=O | nt | nt | i | nt | i
CO[C@H]1CN(C)C(=O)c2cc(NS(=O)(=O)c3ccc(C)cc3)ccc2OC[C@@H](C)N(C(=O)NC(C)C)C[C@@H]1C | i | nt | i | i | i
NS(=O)(=O)c1ccc(NC(=O)CSc2nnc(NC3CC3)s2)cc1 | 36 | i | i | i | i
Cn1c(C(=O)N2CCCC(Nc3ccc(F)cc3)C2)cc2ccccc21 (stereo not drawn) | 40.8 | i | i | i | i
O=C(CCNS(=O)(=O)c1cccc2nonc12)NC1CCCc2ccccc21 (stereo not drawn) | nt | i | nt | nt | 36
COc1ccc(/C=N/NC(=O)c2ccccc2O)cc1CN1CCOCC1 | 42 | i | i | ? | i
COc1ccc2c3c(n(C)c2c1)[C@H](CO)N(C)CC31CN(S(C)(=O)=O)C1 | nt | nt | i | 22.6 | nt
O=C(NCC1CCCCC1)c1cccnc1Cl | i | i | i | i | i
S=C(c1ccc(-c2ccc(Br)cc2)o1)N1CCCCC1 | 54.1 | i | i | i | i
SMILES | Casp6 inh | CaV13 ICDI inh | XiGFP reactiv | DENV2 CPE rescue | FN deposit inh
COc1ccc(CCN(C)C(=O)CSc2nc3ccccc3c(=O)n2CC2CCCO2)cc1OC (stereo not drawn) | i | i | i | 20.7 | i
C[C@@H]1CCCCO[C@H](CN(C)C(=O)NC2CCCCC2)[C@@H](C)CN([C@@H](C)CO)C(=O)c2cc(NS(=O)(=O)c3ccccc3)ccc2O1 | i | nt | i | i | i
CNC[C@H]1Oc2ccc(NC(=O)C3CCCCC3)cc2CC(=O)N([C@H](C)CO)C[C@H]1C | i | nt | i | i | i
COc1cc2c(c(OC)c1OC)[C@@]1(c3ccccc3)CCCC[C@H]1[C@@H]2NC(=O)C(F)(F)F | i | i | i | 24 | i
CO[C@@H](CN(C)C(=O)c1cnccn1)[C@H](C)CN([C@@H](C)CO)S(=O)(=O)c1ccc(F)cc1 | i | nt | i | 27 | i
C[C@@H]1CN([C@H](C)CO)C(=O)c2cc(NS(=O)(=O)c3cccs3)ccc2O[C@@H](C)CCCCO[C@@H]1CN(C)C(=O)CCCN(C)C | i | nt | i | i | nt
COc1ccc2c3c(n(C)c2c1)[C@H](CO)N(C(=O)NC(C)C)CC31CCN(CC2CCCC2)CC1 | i | nt | i | 40 | nt
CCN(C)c1cc2c(c3c1ccn3C)C1CCC2C1 (stereo not drawn) | i | i | i | ? | i
C[C@@H]1CCCCO[C@H](CN(C)C(=O)NC2CCCCC2)[C@@H](C)CN([C@H](C)CO)C(=O)c2cc(NC(=O)Nc3cccc4ccccc34)ccc2O1 | i | nt | i | i | nt
CO[C@H]1CN(C)C(=O)c2cc(NC(C)=O)ccc2OC[C@@H](C)N(Cc2cc(F)ccc2F)C[C@@H]1C | i | nt | i | i | i
C[C@@H]1CCCCO[C@@H](CN(C)C(=O)Nc2cccc3ccccc23)[C@@H](C)CN([C@H](C)CO)C(=O)c2cc(NS(=O)(=O)c3cn(C)cn3)ccc2O1 | nt | nt | i | i | nt
O=C(NCc1ccc(Cl)cc1Cl)c1ccc2nc[nH]c2c1 | nt | i | i | nt | i
COc1ccc(C(=O)COC(=O)CCCN=C2NS(=O)(=O)c3ccccc32)c(OC)c1 | i | i | i | 36 | i
C[C@@H]1CN([C@@H](C)CO)C(=O)Cc2cc(NC(=O)C3CCCCC3)ccc2O[C@H]1CN(C)CC1CC1 | i | nt | i | 75.8 | i
COc1cccc(-c2ccc3c(c2)[C@H]2[C@H](CCN2S(=O)(=O)c2ccccc2C)[C@H](CO)N3C)c1 | i | nt | i | i | i
COc1cccc(-n2c(-c3ccccc3)c[nH]c2=S)c1 | i | i | i | i | i
Cc1cccc(C(=O)O)c1O | i | nt | nt | 67 | nt
CC(C)[C@@H](C(=O)NC1CCN(Cc2ccccc2)CC1)N1C(=O)N2CCc3c([nH]c4ccccc34)[C@@]2(C)C1=O | i | nt | nt | 39 | nt
Cc1cccc(-c2ccc([C@H]3[C@H](CO)N4C(=O)CN(C(=O)CN5CCOCC5)C[C@@H]34)cc2)c1 | i | nt | i | i | nt
C[C@@H]1CCCCO[C@@H](CN(C)C(=O)c2ccccc2)[C@@H](C)CN([C@@H](C)CO)C(=O)c2cc(NS(=O)(=O)c3ccc(F)cc3)ccc2O1 | i | nt | i | 121 | nt
CC(=O)Nc1ccc2c(c1)C(=O)c1ccccc1C2=O | nt | i | nt | nt | nt
CCCN1[C@@H]2c3ccc(C4=CCCC4)c(=O)n3C[C@@H]2[C@@H](CO)[C@@H]1C(=O)OC | i | nt | i | i | nt
COc1ccc(NC(=O)Nc2ccccc2F)c(C)c1 | i | i | i | i | i
